Assay [1] can be described thus: Her2 expression decrease, cell viability multiplex – SKBR3 breast tumor cells, AlphaScreen, ATP viability, primary screen (AID 461).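 For Her2 level: lower value means less Her2 protein in the cells.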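 For viability: percent of carrier control wells set as 100% viability.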 To be noted: SKBR3 Her2 protein level, 18-24 h, measured here: SKBR3 viability, ATP luminescence, at 10 µM.
Assay [2] deals with Receptor tyrosine-protein kinase erbB-2 (Homo sapiens) (UniProt P04626). The description is as above. Conditions: 18-24 h, at 10 µM, stronger effect = lower value.
Assay [3] can be described thus: reduced viability of SK-BR-3 breast cancer cells – cell-based, 24 h, human, pilot screen (AID 572;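 active = viability at or below 10% of carrier control in both of two separate runs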;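 note: compound exposure lasted between 18 and 24 h rather than exactly 24 h; 100% = carrier-treated control wells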). Conditions: SK-BR-3 viability, CellTiter-Glo luminescence, at 10 µM, stronger effect = lower value.
Assay [4] is described as follows: HUVEC growth inhibition – cell-based, human, primary screen (AID 575;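 active = viability at or below 30% in both replicate assays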;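 note: 100% = median of untreated cell wells with 0.1% DMSO on each plate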). To be noted: HUVEC proliferation, CellTiter-Glo luminescence, 72 h; at 10 µM; stronger effect = lower value. In a few lines:
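Test system: primary human umbilical vein endothelial cells. Quantity: 1250 cells/well. Compound: single 10 µM dose, 0.1% DMSO, from 5x medium stock. Timing: 72 h treatment at 37 °C. Detection: ATP-based CellTiter-Glo luminescent read. Benchmarks: vehicle and MePR control wells. Format: 384-well plates coated with collagen.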
(In general: ATP-based viability assays read luminescence as a measure of living cells.)

The nature of assay [5]: H69AR cell proliferation blockers – human, duplicate replicates, primary screen (AID 580;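 active = viability at or under a set limit in both replicates, limit being median viability minus 3 SD, cut at about 48% in these data, passing the limit was not always enough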;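 note: 100% = mean luminescence of untreated wells and 0% = no signal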). Conditions: H69AR lung tumor cells viability, ATP luminescence, 72 h; at 10 µM; stronger effect = lower value.
Assay [6] can be described thus: MRP1 drug-resistance reversers in H69AR cells – cell-based, doxorubicin co-treatment, pilot screen (AID 601;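 active = viability loss from added drug above about 55%, and viability with drug at most 40%, in both replicates, limit read from the data, passing the limit was not always enough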). To be noted: CellTiter-Glo, 72 h, at 10 µM; for differential viability (reversal): stronger effect = higher value.
[7] abbreviates: H69AR cells + 2 uM doxorubicin, measured here: viability with 2 uM doxorubicin, stronger effect = lower value.
[8] abbreviates: H69AR cells, compound alone cytotoxicity.

Experimental findings from PubChem BioAssay are described below.

Active and inactive are the calls of the source.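 Rule for the calls, unless noted: active = Her2 level under about 52% in both replicate screens, with viability over 70% of control (limit read from the data); inconclusive = Her2 under the limit in one screen only, or viability under 70%; inactive = Her2 level above the set limit.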

As a reminder, the viability is a read-out of living cells in per cent, often relative to untreated cells.

Receptor tyrosine-protein kinase erbB-2 (Homo sapiens), sequence (P04626 whole entry, looked up): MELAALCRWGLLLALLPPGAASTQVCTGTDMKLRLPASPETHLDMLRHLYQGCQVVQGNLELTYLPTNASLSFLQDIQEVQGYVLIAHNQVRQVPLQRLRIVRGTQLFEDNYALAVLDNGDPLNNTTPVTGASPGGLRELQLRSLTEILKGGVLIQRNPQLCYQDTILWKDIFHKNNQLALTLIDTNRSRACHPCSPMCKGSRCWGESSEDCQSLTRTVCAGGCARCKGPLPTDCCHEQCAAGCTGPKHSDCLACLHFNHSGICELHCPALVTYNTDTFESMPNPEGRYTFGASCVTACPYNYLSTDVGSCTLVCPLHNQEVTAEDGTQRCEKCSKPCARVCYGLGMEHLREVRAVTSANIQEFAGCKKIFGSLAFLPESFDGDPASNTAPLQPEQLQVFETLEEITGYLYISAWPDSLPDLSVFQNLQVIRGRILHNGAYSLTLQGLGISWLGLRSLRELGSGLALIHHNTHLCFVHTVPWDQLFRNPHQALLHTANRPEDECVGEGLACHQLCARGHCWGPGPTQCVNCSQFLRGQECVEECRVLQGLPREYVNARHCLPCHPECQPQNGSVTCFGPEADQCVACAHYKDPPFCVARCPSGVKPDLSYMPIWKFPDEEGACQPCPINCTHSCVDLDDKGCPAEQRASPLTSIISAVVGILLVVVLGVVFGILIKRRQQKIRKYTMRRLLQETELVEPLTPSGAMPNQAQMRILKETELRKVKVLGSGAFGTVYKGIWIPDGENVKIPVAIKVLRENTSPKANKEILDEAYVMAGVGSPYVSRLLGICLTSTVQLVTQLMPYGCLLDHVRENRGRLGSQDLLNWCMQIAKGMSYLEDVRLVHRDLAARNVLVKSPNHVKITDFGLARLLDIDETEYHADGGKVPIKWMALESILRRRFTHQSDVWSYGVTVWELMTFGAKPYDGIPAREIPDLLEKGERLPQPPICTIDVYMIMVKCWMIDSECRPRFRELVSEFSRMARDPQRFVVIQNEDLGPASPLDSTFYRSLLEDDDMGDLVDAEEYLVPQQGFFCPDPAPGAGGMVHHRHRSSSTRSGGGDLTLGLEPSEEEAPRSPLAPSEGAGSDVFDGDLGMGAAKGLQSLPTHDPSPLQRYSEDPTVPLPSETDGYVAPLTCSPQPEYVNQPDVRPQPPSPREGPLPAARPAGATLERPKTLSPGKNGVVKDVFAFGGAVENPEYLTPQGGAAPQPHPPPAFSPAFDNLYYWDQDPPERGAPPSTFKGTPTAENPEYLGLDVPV

Consider `Cc1ncc([N+](=O)[O-])n1CCO`, for which the viability in assay [1] was 99.5%; in assay [3], 99.5% (inactive); in assay [4], 103% (inactive); in assay [5] it was 105% (inactive); in assay [6] (setting [7]), 96.7%; in assay [6] (setting [8]) it was 105%. The Her2 level in assay [2] is 108% (inactive). The differential viability (reversal) in assay [6] (H69AR cells + 2 uM doxorubicin) was 8.66% (inactive).
As to `CN(C)CCOC(C)(c1ccccc1)c1ccccn1` (stereo unspecified), the viability in assay [1] is 79.5%; in assay [3] it was 79.5% (inactive); in assay [4], 113% (inactive); in assay [5] it was 93.5% (inactive); in assay [6] (setting [7]), 105%; in assay [6] (setting [8]), 93.5%. The Her2 level in assay [2] was 120% (inactive). Also, the differential viability (reversal) in assay [6] (H69AR cells + 2 uM doxorubicin) was -11.6% (inactive).
For `C[C@@H]1C[C@H]2[C@@H]3C[C@H](F)C4=CC(=O)C=C[C@]4(C)[C@@]3(F)[C@@H](O)C[C@]2(C)[C@@]1(O)C(=O)CO`, the viability in assay [1] is 74%; in assay [3], 74% (inactive); in assay [4], 113% (inactive); in assay [5], 92.7% (inactive); in assay [6] (setting [7]) it was 96.5%; in assay [6] (setting [8]), 92.7%. The Her2 level in assay [2] was 118% (inactive). The differential viability (reversal) in assay [6] (H69AR cells + 2 uM doxorubicin) is -3.78% (inactive).
As to `Cn1cc(NC(=O)c2cc(NC(=O)c3cc(NC=O)cn3C)cn2C)cc1C(=O)NCCC(=N)N`, the viability in assay [1] was 96%; in assay [3], 96% (inactive); in assay [4], 90.6% (inactive); in assay [5], 83.1% (inactive); in assay [6] (setting [7]), 96.3%; in assay [6] (setting [8]) it was 83.1%. The Her2 level in assay [2] is 87.5% (inactive). Further, in assay [6] (H69AR cells + 2 uM doxorubicin), the differential viability (reversal) was -13.2% (inactive).
As to `CCn1cc(C(=O)O)c(=O)c2cnc(N3CCNCC3)nc21`, the viability was 108% in assay [1]; 108% (inactive) in assay [3]; 96.5% (inactive) in assay [4]; 107% (inactive) in assay [5]; 90.9% in assay [6] (setting [7]); 107% in assay [6] (setting [8]). In addition, the Her2 level in assay [2] is 102% (inactive). Moreover, the differential viability (reversal) in assay [6] (H69AR cells + 2 uM doxorubicin) was 16.4% (inactive).
For the compound `NS(=O)(=O)c1cc2c(cc1Cl)NC(C1C[C@H]3C=C[C@@H]1C3)NS2(=O)=O` (stereo partly specified), the viability in assay [1] is 110%; in assay [3], 110% (inactive); in assay [4], 88.3% (inactive); in assay [5] it was 92.7% (inactive); in assay [6] (setting [7]), 104%; in assay [6] (setting [8]), 92.7%. In assay [2], the Her2 level was 130% (inactive). Also, the differential viability (reversal) in assay [6] (H69AR cells + 2 uM doxorubicin) is -10.8% (inactive).
For `CC(C)[N+](C)(CCOC(=O)C1c2ccccc2Oc2ccccc21)C(C)C`, the viability in assay [1] is 108%; in assay [3], 108% (inactive); in assay [4], 100% (inactive); in assay [5] it was 88.1% (inactive); in assay [6] (setting [7]), 85.7%; in assay [6] (setting [8]), 88.1%. The Her2 level in assay [2] is 93% (inactive). The differential viability (reversal) in assay [6] (H69AR cells + 2 uM doxorubicin) is 2.38% (inactive).
As to `CC[N+](C)(CC)CCOC(=O)C(O)(c1ccccc1)C1CCCCC1` (stereo unspecified), the viability is 91.5% in assay [1]; 91.5% (inactive) in assay [3]; 98.9% (inactive) in assay [4]; 110% (inactive) in assay [5]; 97% in assay [6] (setting [7]); 110% in assay [6] (setting [8]). Further, the Her2 level in assay [2] is 97.5% (inactive). In assay [6] (H69AR cells + 2 uM doxorubicin), the differential viability (reversal) was 12.8% (inactive).
On to `CCCC(=O)Nc1ncnc2c1ncn2[C@@H]1O[C@@H]2COP(=O)(O)O[C@H]2[C@H]1OC(=O)CCC`, for which the viability in assay [1] is 102%; in assay [3] it was 102% (inactive); in assay [4], 109% (inactive); in assay [5], 104% (inactive); in assay [6] (setting [7]), 90.8%; in assay [6] (setting [8]), 104%. In addition, in assay [2], the Her2 level was 104% (inactive). The differential viability (reversal) in assay [6] (H69AR cells + 2 uM doxorubicin) is 13.3% (inactive).
Regarding `Cc1ccc(C)c(OCCCC(C)(C)C(=O)O)c1`, the viability was 130% in assay [1]; 130% (inactive) in assay [3]; 100% (inactive) in assay [4]; 109% (inactive) in assay [5]; 91.5% in assay [6] (setting [7]); 109% in assay [6] (setting [8]). Besides, the Her2 level in assay [2] was 104% (inactive). Moreover, in assay [6] (H69AR cells + 2 uM doxorubicin), the differential viability (reversal) was 17.2% (inactive).
As for `C[C@]12C[C@H](O)[C@H]3[C@@H](CCC4=CC(=O)CC[C@@]43C)[C@@H]1CC[C@@H]2C(=O)CO`, the viability in assay [1] is 106%; in assay [3], 106% (inactive); in assay [4], 105% (inactive); in assay [5] it was 88.3% (inactive); in assay [6] (setting [7]) it was 94.3%; in assay [6] (setting [8]) it was 88.3%. Also, the Her2 level in assay [2] is 104% (inactive). Also, in assay [6] (H69AR cells + 2 uM doxorubicin), the differential viability (reversal) is -5.99% (inactive).
As to `O=C(O)CCC(=O)Nc1ccc(S(=O)(=O)Nc2nccs2)cc1`, the viability in assay [1] was 122%; in assay [3], 122% (inactive); in assay [4], 75.4% (inactive); in assay [5] it was 94.4% (inactive); in assay [6] (setting [7]), 96.9%; in assay [6] (setting [8]), 94.4%. For the same compound, the Her2 level in assay [2] is 98.5% (inactive). Besides, the differential viability (reversal) in assay [6] (H69AR cells + 2 uM doxorubicin) is -2.46% (inactive).
Consider `Nc1ccc(S(=O)(=O)Nc2ncccn2)cc1`, for which the viability is 96.5% in assay [1]; 96.5% (inactive) in assay [3]; 91.4% (inactive) in assay [4]; 104% (inactive) in assay [5]; 98.7% in assay [6] (setting [7]); 104% in assay [6] (setting [8]). In assay [2], the Her2 level was 100% (inactive). The differential viability (reversal) in assay [6] (H69AR cells + 2 uM doxorubicin) was 5.02% (inactive).
Turning to `CC(=O)OCC(=O)[C@@]1(O)[C@H](C)C[C@H]2[C@@H]3CCC4=CC(=O)C=C[C@]4(C)[C@@]3(F)[C@@H](O)C[C@@]21C`, the viability was 118% in assay [1]; 118% (inactive) in assay [3]; 101% (inactive) in assay [4]; 93.5% (inactive) in assay [5]; 109% in assay [6] (setting [7]); 93.5% in assay [6] (setting [8]). Moreover, in assay [2], the Her2 level was 116% (inactive). Further, the differential viability (reversal) in assay [6] (H69AR cells + 2 uM doxorubicin) was -15.8% (inactive).
For `COc1ccc(-c2coc3cc(O)cc(O)c3c2=O)cc1`, the viability in assay [1] is 118%; in assay [3] it was 118% (inactive); in assay [4] it was 84.2% (inactive); in assay [5], 68.8% (inactive); in assay [6] (setting [7]), 95.8%; in assay [6] (setting [8]), 68.8%. For the same compound, the Her2 level in assay [2] was 99% (inactive). Besides, in assay [6] (H69AR cells + 2 uM doxorubicin), the differential viability (reversal) was -27% (inactive).
In the case of `OC(CCN1CCCCC1)(c1ccccc1)C1CCCCC1` (stereo unspecified), the viability is 69.5% in assay [1]; 69.5% (inactive) in assay [3]; 84.9% (inactive) in assay [4]; 92.2% (inactive) in assay [5]; 92.9% in assay [6] (setting [7]); 92.2% in assay [6] (setting [8]). In assay [2], the Her2 level was 99.5% (inactive). Besides, the differential viability (reversal) in assay [6] (H69AR cells + 2 uM doxorubicin) is -0.69% (inactive).
For `COc1cc2nc(N3CCN(C(=O)C4CCCO4)CC3)nc(N)c2cc1OC` (stereo unspecified), the viability in assay [1] is 100%; in assay [3], 100% (inactive); in assay [4], 98.5% (inactive); in assay [5] it was 91.6% (inactive); in assay [6] (setting [7]), 92%; in assay [6] (setting [8]), 91.6%. The Her2 level in assay [2] was 99% (inactive). For the same compound, in assay [6] (H69AR cells + 2 uM doxorubicin), the differential viability (reversal) was -0.44% (inactive).
